This test deals with Influenza A virus. In words: Antiviral activity against Influenza A virus (A/WSN/1933(H1N1)) infected in mouse assessed as reduction in viral titer in lung by measuring reduction in virus infectivity in MDCK cells at 5 mg/kg, po administered after 5 days of infection and measured after 24 hrs. Type of test: functional, organism-based. The procedure, abridged: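 Mice were inoculated with A/WSN/33 at 100 TCID50/mouse. Oral dosing was twice daily (BID), starting 5 days after infection. Lung virus titer (log TCID50/mL) was determined on MDCK cells 24 h after the first dose.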

Active and inactive are the calls of the source. No cut-off for these calls is given here.

For the compound `CCOC(=O)C1=C[C@@H](OC(CC)CC)[C@H](NC(C)=O)[C@@H](N)C1`, the result was Active.

These data come from ChEMBL document CHEMBL4699501, “Dihydrodibenzothiepine: Promising hydrophobic pharmacophore in the influenza cap-dependent endonuclease inhibitor” (Bioorg Med Chem Lett, 2020).
